Experimental data published in ChEMBL document CHEMBL1126293, “Substrate specificity of isopenicillin N synthase” (J Med Chem, 1992).

Tests used:
[1] = target: T1, Isopenicillin N synthase (Penicillium chrysogenum) (UniProt P08703); experiment: Anti-micrococcus luteus activity was tested for inhibition of isopenicillin N synthetase.; details: Penicillium chrysogenum (Penicillium notatum)
T1 sequence (whole entry): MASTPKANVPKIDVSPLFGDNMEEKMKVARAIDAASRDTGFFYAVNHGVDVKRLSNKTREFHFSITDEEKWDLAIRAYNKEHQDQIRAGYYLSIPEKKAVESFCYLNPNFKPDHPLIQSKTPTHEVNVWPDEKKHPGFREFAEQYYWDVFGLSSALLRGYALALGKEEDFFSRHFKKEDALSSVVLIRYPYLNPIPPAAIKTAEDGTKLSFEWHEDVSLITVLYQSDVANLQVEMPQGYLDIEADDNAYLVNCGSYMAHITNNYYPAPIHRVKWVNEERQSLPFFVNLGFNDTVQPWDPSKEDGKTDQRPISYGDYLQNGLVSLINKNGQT
How it was run: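 Peptide added at a known amount to a standard IPNS reaction mixture with ACV as substrate before starting the reaction with enzyme. Applied to peptides not converted to an anti-M. luteus product. Percent inhibition derived from the ratio of reaction rates with and without the peptide.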

[2] = Antibiotic activity against Micrococcus luteus (ATCC 9341 strain); assay type: functional
How it was run: (§1)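 Peptides at 0.3 mM incubated with purified IPNS in Tris-HCl pH 8.0 containing KCl, MgSO4, FeSO4, ascorbate and DTT, at 25 °C for 2–20 min in quadruplicate, then stopped with ethanol. Samples with and without penicillinase went into wells on M. luteus ATCC 9341 lawns, incubated overnight at 37 °C, and inhibition zones were read. Peptides giving no product were retested for 1 h at 3 mM.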

[3] = target: T2, Regulatory protein BlaR1 (Bacillus licheniformis) (UniProt P12287); experiment: Beta-lactamase induction in Bacillus licheniformis
T2 sequence (whole entry): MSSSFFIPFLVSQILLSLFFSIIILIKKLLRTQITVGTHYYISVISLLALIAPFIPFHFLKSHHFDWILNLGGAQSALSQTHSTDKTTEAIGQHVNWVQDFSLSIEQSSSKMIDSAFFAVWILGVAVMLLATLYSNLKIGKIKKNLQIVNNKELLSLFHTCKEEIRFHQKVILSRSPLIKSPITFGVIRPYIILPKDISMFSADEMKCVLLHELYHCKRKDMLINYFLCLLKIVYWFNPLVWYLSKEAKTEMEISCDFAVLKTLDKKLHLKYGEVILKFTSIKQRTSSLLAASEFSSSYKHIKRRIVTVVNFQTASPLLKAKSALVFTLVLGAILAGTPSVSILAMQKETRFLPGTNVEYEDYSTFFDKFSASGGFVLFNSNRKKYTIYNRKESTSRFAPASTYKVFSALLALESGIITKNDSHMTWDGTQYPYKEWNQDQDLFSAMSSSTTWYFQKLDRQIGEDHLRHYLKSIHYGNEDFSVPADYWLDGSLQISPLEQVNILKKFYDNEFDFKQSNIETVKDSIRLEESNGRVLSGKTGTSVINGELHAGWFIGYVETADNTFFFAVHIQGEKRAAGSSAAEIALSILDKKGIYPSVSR
How it was run: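 Ethanol-stopped IPNS reactions (peptide 0.3 mM, 25 °C) were mixed 1:1 with log-phase B. licheniformis ATCC 14580 diluted to 30 Klett units and incubated for 2 h at 30 °C. Tylosin was added, then after 15 min nitrocefin, with A492 read over 30 min. β-Lactam was quantified by β-lactamase synthesis relative to penicillin G.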

Micrococcus luteus = experiment: In vitro antibiotic activity against Micrococcus luteus(ATCC 9341 stain).; assay type: functional, organism-based; how it was run: as §1

N[C@@H](CCCC(=O)N[C@@H](CSSC[C@H](NC(=O)CCC[C@H](N)C(=O)O)C(=O)N[C@H](COCc1ccccc1)C(=O)O)C(=O)N[C@H](COCc1ccccc1)C(=O)O)C(=O)O
Activity [1]: No activity | Antibiotic activity [2]: No activity

CSC[C@@H](NC(=O)C(CSSCC(NC(=O)CCC[C@H](N)C(=O)O)C(=O)N[C@H](CSC)C(=O)O)NC(=O)CCC[C@H](N)C(=O)O)C(=O)O (stereo partly specified)
Antibiotic activity [2]: No activity

CC(C)[C@@H](NC(=O)[C@H](CSSC[C@H](NC(=O)OCc1ccccc1)C(=O)N[C@@H](C(=O)O)C(C)C)NC(=O)OCc1ccccc1)C(=O)O
Activity [1]: No activity | Antibiotic activity [2]: No activity | Beta-lactamase induction [3]: +

CC(C)[C@@H](NC(=O)[C@H](CSSC[C@H](NC(=O)c1cccc(CC(=O)O)c1)C(=O)N[C@@H](C(=O)O)C(C)C)NC(=O)c1cccc(CC(=O)O)c1)C(=O)O
Activity [1]: No activity | Antibiotic activity [2]: No activity

CC(C)=C(NC(=O)C(CS)NC(=O)CCC[C@H](N)C(=O)O)C(=O)O (stereo partly specified)
Antibiotic activity [2]: No activity

CC(C)[C@@H](NC(=O)[C@@H](CS)NC(=O)CCC[C@H](N)C(=O)O)C(=O)O
Activity [1]: No activity | Antibiotic activity [2]: No activity | Beta-lactamase induction [3]: +

CC(C)[C@@H](NC(=O)[C@H](CS)NC(=O)Cc1ccccc1CN)C(=O)O
Antibiotic activity (Micrococcus luteus): Yes

N[C@@H](CCCC(=O)NC(CSSCC(NC(=O)CCC[C@H](N)C(=O)O)C(=O)N[C@@H](Cc1cccs1)C(=O)O)C(=O)N[C@@H](Cc1cccs1)C(=O)O)C(=O)O (stereo partly specified)
Antibiotic activity [2]: No activity

COCC(COC)[C@@H](NC(=O)C(CSSCC(NC(=O)CCC[C@H](N)C(=O)O)C(=O)N[C@@H](C(=O)O)C(COC)COC)NC(=O)CCC[C@H](N)C(=O)O)C(=O)O (stereo partly specified)
Activity [1]: No activity | Antibiotic activity [2]: No activity

COCC(COC)[C@H](NC(=O)C(CSSCC(NC(=O)CCC[C@H](N)C(=O)O)C(=O)N[C@H](C(=O)O)C(COC)COC)NC(=O)CCC[C@H](N)C(=O)O)C(=O)O (stereo partly specified)
Activity [1]: No activity | Antibiotic activity [2]: No activity

CC(C)[C@@H](NC(=O)[C@H](CSSC[C@H](NC(=O)COc1ccccc1)C(=O)N[C@@H](C(=O)O)C(C)C)NC(=O)COc1ccccc1)C(=O)O
Antibiotic activity (Micrococcus luteus): Yes

NC(=O)C[C@@H](NC(=O)C(CSSCC(NC(=O)CCC[C@H](N)C(=O)O)C(=O)N[C@H](CC(N)=O)C(=O)O)NC(=O)CCC[C@H](N)C(=O)O)C(=O)O (stereo partly specified)
Antibiotic activity [2]: No activity

CC(C)[C@@H](NC(=O)[C@H](CS)NC(=O)[C@@H](N)CCC(=O)O)C(=O)O
Activity [1]: No activity | Antibiotic activity [2]: No activity

CC(Cl)[C@@H](NC(=O)C(CSSCC(NC(=O)CCC[C@H](N)C(=O)O)C(=O)N[C@@H](C(=O)O)C(C)Cl)NC(=O)CCC[C@H](N)C(=O)O)C(=O)O (stereo partly specified)
Activity [1]: No activity | Antibiotic activity [2]: No activity

CC(C)C(NC(=O)C(CS)NC(=O)CCC[C@H](N)C(=O)O)S(=O)(=O)O (stereo partly specified)
Antibiotic activity [2]: No activity

CC(C)[C@H](NC(=O)CCC[C@H](N)C(=O)O)C(=O)N[C@@H](C(=O)O)C(C)C
Antibiotic activity [2]: No activity

CC(C)[C@@H](NC(=O)[C@H](CCS)NC(=O)CCC[C@H](N)C(=O)O)C(=O)O
Antibiotic activity [2]: No activity

N[C@@H](CCCC(=O)NC(CSSCC(NC(=O)CCC[C@H](N)C(=O)O)C(=O)N[C@@H](C(=O)O)C1CCCCC1)C(=O)N[C@@H](C(=O)O)C1CCCCC1)C(=O)O (stereo partly specified)
Activity [1]: No activity | Antibiotic activity [2]: No activity

C=C(NC(=O)CCC[C@H](N)C(=O)O)C(=O)N[C@H](COCc1ccccc1)C(=O)O
Activity [1]: No activity | Antibiotic activity [2]: No activity

N[C@@H](CCCC(=O)NC(CSSCC(NC(=O)CCC[C@H](N)C(=O)O)C(=O)N[C@H](CC1CNc2ccccc21)C(=O)O)C(=O)N[C@H](CC1CNc2ccccc21)C(=O)O)C(=O)O (stereo partly specified)
Antibiotic activity [2]: No activity

N[C@@H](CCCC(=O)NC(CSSCC(NC(=O)CCC[C@H](N)C(=O)O)C(=O)NC(Cc1cccs1)C(=O)O)C(=O)NC(Cc1cccs1)C(=O)O)C(=O)O (stereo partly specified)
Antibiotic activity [2]: No activity

CC(C)[C@@H](NC(=O)[C@H](CSSC[C@H](NC(=O)CCCCC(=O)O)C(=O)N[C@@H](C(=O)O)C(C)C)NC(=O)CCCCC(=O)O)C(=O)O
Antibiotic activity (Micrococcus luteus): Yes

CS(=O)(=O)C[C@@H](NC(=O)C(CSSCC(NC(=O)CCC[C@H](N)C(=O)O)C(=O)N[C@H](CS(C)(=O)=O)C(=O)O)NC(=O)CCC[C@H](N)C(=O)O)C(=O)O (stereo partly specified)
Antibiotic activity [2]: No activity

N[C@@H](CCCC(=O)NC(CSSCC(NC(=O)CCC[C@H](N)C(=O)O)C(=O)N[C@H](COCc1ccccc1)C(=O)O)C(=O)N[C@H](COCc1ccccc1)C(=O)O)C(=O)O (stereo partly specified)
Activity [1]: No activity | Antibiotic activity [2]: No activity

N[C@@H](CCCC(=O)NC(CSSCC(NC(=O)CCC[C@H](N)C(=O)O)C(=O)NC1(C(=O)O)CCCC1)C(=O)NC1(C(=O)O)CCCC1)C(=O)O (stereo partly specified)
Activity [1]: No activity | Antibiotic activity [2]: No activity

CC(C)[C@@H](NC(=O)[C@H](CS)NC(=O)CCC[C@H](N)C(=O)O)C(=O)O
Activity [1]: No activity | Beta-lactamase induction [3]: +

N[C@@H](CCCC(=O)NC(CSSCC(NC(=O)CCC[C@H](N)C(=O)O)C(=O)N[C@H](Cc1cccs1)C(=O)O)C(=O)N[C@H](Cc1cccs1)C(=O)O)C(=O)O (stereo partly specified)
Antibiotic activity [2]: No activity

CC(C)[C@@H](NC(=O)[C@H](CS)NC(=O)CC[C@H](N)C(=O)O)C(=O)O
Activity [1]: No activity | Antibiotic activity [2]: No activity

COC(=O)CCCCC(=O)N[C@@H](CSSC[C@H](NC(=O)CCCCC(=O)OC)C(=O)N[C@@H](C(=O)O)C(C)C)C(=O)N[C@@H](C(=O)O)C(C)C
Antibiotic activity (Micrococcus luteus): Yes

N[C@@H](CCCC(=O)NC(CSSCC(NC(=O)CCC[C@H](N)C(=O)O)C(=O)N[C@H](CO)C(=O)O)C(=O)N[C@H](CO)C(=O)O)C(=O)O (stereo partly specified)
Antibiotic activity (Micrococcus luteus): Yes

N[C@@H](CCCC(=O)NC(CSSCC(NC(=O)CCC[C@H](N)C(=O)O)C(=O)N[C@H](CC(=O)O)C(=O)O)C(=O)N[C@H](CC(=O)O)C(=O)O)C(=O)O (stereo partly specified)
Antibiotic activity [2]: No activity

CC(C)[C@@H](NC(=O)[C@H](CSSC[C@H](NC(=O)Cc1ccccc1)C(=O)N[C@@H](C(=O)O)C(C)C)NC(=O)Cc1ccccc1)C(=O)O
Antibiotic activity (Micrococcus luteus): Yes

CC(NC(=O)CCC[C@H](N)C(=O)O)C(=O)N[C@@H](C(=O)O)C(C)(C)S (stereo partly specified)
Activity [1]: No activity

CC(C)[C@@H](NC(=O)[C@H](CSSC[C@H](NC(=O)[C@@H]1CCCN1C(=O)CN)C(=O)N[C@@H](C(=O)O)C(C)C)NC(=O)[C@@H]1CCCN1C(=O)CN)C(=O)O
Activity [1]: No activity | Antibiotic activity [2]: No activity

CC(C)[C@@H](NC(=O)[C@H](Cc1c[nH]cn1)NC(=O)CCC[C@H](N)C(=O)O)C(=O)O
Antibiotic activity [2]: No activity

CC(C)[C@@H](NC(=O)[C@H](CSSC[C@H](NC(=O)CCc1cccc(O)c1)C(=O)N[C@@H](C(=O)O)C(C)C)NC(=O)CCc1cccc(O)c1)C(=O)O
Activity [1]: No activity | Antibiotic activity (Micrococcus luteus): Yes

CC(C)[C@@H](NC(=O)[C@H](CSSC[C@H](NC(=O)Cc1cccc(C(=O)O)c1)C(=O)N[C@@H](C(=O)O)C(C)C)NC(=O)Cc1cccc(C(=O)O)c1)C(=O)O
Antibiotic activity (Micrococcus luteus): Yes

N[C@@H](CCCC(=O)NC(CSSCC(NC(=O)CCC[C@H](N)C(=O)O)C(=O)N[C@H](Cc1ccccc1)C(=O)O)C(=O)N[C@H](Cc1ccccc1)C(=O)O)C(=O)O (stereo partly specified)
Antibiotic activity [2]: No activity

C=CC[C@H](NC(=O)CCC[C@H](N)C(=O)O)C(=O)N[C@@H](C(=O)O)C(C)C
Activity [1]: No activity | Antibiotic activity [2]: No activity

C[S+]([O-])C[C@@H](NC(=O)C(CSSCC(NC(=O)CCC[C@H](N)C(=O)O)C(=O)N[C@H](C[S+](C)[O-])C(=O)O)NC(=O)CCC[C@H](N)C(=O)O)C(=O)O (stereo partly specified)
Antibiotic activity [2]: No activity

CC(C)[C@@H](NC(=O)[C@@H]1CSC(C)(C)N1C(=O)CCC[C@H](N)C(=O)O)C(=O)O
Activity [1]: No activity | Antibiotic activity [2]: No activity
